Values belong to the compound of their own block, whether it stands above or below them.
Tests used:
McOr3 = McOr3 co-expressed with Orco; assay type: cell-based, Megacyllene caryae; settings: McOr3, odorant at 30 µM applied 20 s
Procedure, shortened: (§1)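 Defolliculated Xenopus laevis oocytes (collagenase B, 2 h, room temperature) were co-injected with receptor and Orco (McOr1) cRNA and incubated 3–7 d. Two-electrode voltage clamp was run at −70 mV with 3 M KCl electrodes (0.2–2.0 MΩ) in ND96. Pheromone components and isomers, diluted in ND96, were applied at 30 µM for 20 s at 1.6 ml/min. Currents were filtered at 20 Hz and sampled at 100 Hz.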

[1] = test system: Megacyllene caryae adults; settings: adult M. caryae, field; ref Mitchell, 2012; cited from earlier work
McOr20 = McOr20 co-expressed with Orco; assay type: cell-based, Megacyllene caryae; settings: for Current response of receptor in separate screen: McOr20, odorant at 100 µM, data not shown; for Current response of receptor in screen: McOr20, odorant at 30 µM applied 20 s
McOr5 = McOr5 co-expressed with Orco; assay type: cell-based, Megacyllene caryae; settings: McOr5, odorant at 30 µM applied 20 s
Procedure, shortened: as §1

AmOr11 = settings: AmOr11, Xenopus assay; ref Wanner et al., 2007; cited from earlier work
BmOr3 = settings: ref Nakagawa et al., 2005; cited from earlier work
BmOr 1 = settings: ref Nakagawa et al., 2005; cited from earlier work

SMILES: CC[C@H](C)CO [(S)-methylbutan-1-ol, (S)-2-methylbutan-1-ol]
Current response of receptor in screen (McOr3): responded with high sensitivity

SMILES: CC(C)=CCCC(C)=CC=O (mixture of isomers) [Citral, citral]
Attraction of beetles [1]: attracts males and females in similar numbers

Current response of receptor in separate screen (McOr20): responded
SMILES: CCC[C@H](O)[C@H](C)O [(2S,3S)-2,3-hexanediol]

Current response of receptor in screen (McOr20): sensitive
SMILES: CCC[C@@H](O)[C@H](C)O [(2S,3R)-2,3-hexanediol]

Current response of receptor in screen (McOr5): sensitive
SMILES: OCCc1ccccc1 [2-phenylethanol]

Current response of receptor in screen (McOr20): sensitive
SMILES: CCC[C@@H](O)C(C)=O [(R)-3-hydroxyhexan-2-one]

SMILES: CC(=O)CCCCCC=CC(=O)O [9-oxo-2-decenoic acid]
EC50 (AmOr11): 280 nM

Current response of receptor in separate screen (McOr20): responded
SMILES: CCC[C@H](O)[C@@H](C)O [(2R,3S)-2,3-hexanediol]

SMILES: CCC/C=C\C=C\CCCCCCCCC=O [bombykal]
EC50 (BmOr3): 260 nM

SMILES: CCC/C=C\C=C\CCCCCCCCCO [bombykol]
EC50 (BmOr 1): 1500 nM
